# According to ChEMBL document CHEMBL1153427, “1-Sulfonyl-4-acylpiperazines as selective cannabinoid-1 receptor (CB1R) inverse agonists for the treatment of obesity” (J Med Chem, 2009):
# Assays:
# Cannabinoid receptor 1 [1] = target: T1, Cannabinoid receptor 1 (Homo sapiens, UniProt P21554); assay: Displacement of [3H]CP-55940 from human recombinant CB1R expressed in CHO cells; type: cell-based
# Outline: (§1)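 Radioligand competition used 0.5 nM [³H]CP55940 with recombinant human CB1R-CHO or CB2R-CHO membranes. Bound and free ligand were separated by filtration, and IC₅₀ came from nonlinear curve fitting.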
# Cannabinoid receptor 1 [2] = target: T1, Cannabinoid receptor 1; assay: Inverse agonist activity at human recombinant CB1R expressed in CHO cells assessed as increase in forskolin-stimulated cAMP level; type: functional, cell-based
# Outline: (§2)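 Recombinant CB1R-CHO cells were incubated with test compound across a range of concentrations, plus forskolin and the phosphodiesterase inhibitor IBMX. Buffer was Earle's balanced salt solution with 5 mM MgCl₂, 10 mM HEPES pH 7.3 and 1 mg/mL BSA, for 30 min at room temperature, with cAMP read out.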
# Cannabinoid receptor 2 = Cannabinoid receptor 2 (Homo sapiens, UniProt P34972); assay: Displacement of [3H]CP-55940 from human recombinant CB2R expressed in CHO cells; type: cell-based; outline: as §1
# Rattus norvegicus [3] = assay: Reduction of body weight in diet induced obese Sprague-Dawley rat at 3 mg/kg, po; type: functional
# Outline: (§3)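 Male DIO rats were acclimated at least 3 days in an automated food-intake system, where computer-linked balances logged grams of food eaten every 5 min. They were fed milled MHF diet throughout. Compound or vehicle (10% Tween-80 in water) was given by oral gavage 1 h before dark-cycle onset. Overnight food intake and body-weight change were measured against vehicle, with significance set at P < 0.05.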
# [4] = target: Voltage-gated inwardly rectifying potassium channel KCNH2 (Homo sapiens, UniProt Q12809); assay: Inhibition of human ERG by MK-0499 binding assay
# [5] = Plasma clearance in Sprague-Dawley rat at 1 mg/kg, iv and 2 mg/kg, po; type: ADME, organism-based
# Outline: (§4)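 Male Sprague-Dawley rats received 1 mpk intravenously or 2 mpk orally. Blood was drawn at various time points into lithium heparin and centrifuged, and plasma was stored at -70 °C. Plasma was extracted by protein precipitation and analysed by LC-MS/MS.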
# [6] = Volume of distribution at steady state in Sprague-Dawley rat at 1 mg/kg, iv and 2 mg/kg, po; type: ADME, organism-based; conditions: in vivo, read-out: Vdss; outline: as §4
# [7] = Bioavailability in Sprague-Dawley rat at 1 mg/kg, iv and 2 mg/kg, po; type: ADME, organism-based; conditions: in vivo; outline: as §4
# [8] = Ratio of drug level in brain to plasma in Sprague-Dawley rat at 1 mg/kg, iv and 2 mg/kg, po after 4 hrs; type: ADME, organism-based
# Rattus norvegicus [9] = assay: Reduction of overnight food intake in diet induced obese Sprague-Dawley rat at 3 mg/kg, po; type: functional; parameters: scale not given: the % may be the effect or the level left; outline: as §3
# Cannabinoid receptor 1 [10] = target: T2, Cannabinoid receptor 1 (Rattus norvegicus, UniProt P20272); assay: Displacement of [3H]CP-55940 from rat recombinant CB1R expressed in CHO cells; type: cell-based
# Cannabinoid receptor 1 [11] = target: T1, Cannabinoid receptor 1; assay: Displacement of [3H]SR141716 from human recombinant CB1R expressed in CHO cells; type: cell-based
# Cannabinoid receptor 1 [12] = target: T2, Cannabinoid receptor 1; assay: Displacement of [3H] SR-141716 from rat recombinant CB1R expressed in CHO cells; type: cell-based
# Cannabinoid receptor 1 [13] = target: T1, Cannabinoid receptor 1; assay: Agonist activity at human recombinant CB1R expressed in CHO cells assessed as inhibition of forskolin-stimulated cAMP level; type: functional, cell-based; outline: as §2
# [14] = Half life in Sprague-Dawley rat at 1 mg/kg, iv and 2 mg/kg, po; type: ADME, organism-based; conditions: in vivo; outline: as §4
# [15] = Ratio of drug level in brain to plasma in Sprague-Dawley rat at 1 mg/kg, iv and 2 mg/kg, po over 0.25 to 4 hrs; type: ADME, organism-based
# Outline: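 Male Sprague-Dawley rats got 1 mpk iv for brain penetration and were euthanised by CO₂ 1 h later. Whole brain was frozen on dry ice, and blood was taken by cardiac puncture into lithium heparin. PK arms were dosed 1 mpk iv and 2 mpk po, with blood sampled at several time points. Plasma and brain homogenate were extracted by protein precipitation and analysed by LCMS².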
# Cannabinoid receptor 1 [16] = target: T2, Cannabinoid receptor 1; assay: Antagonist activity at rat recombinant CB1R expressed in CHO cells assessed as inhibition of methanandamide-stimulated cAMP level; type: functional, cell-based
# Outline: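 Antagonist mode of the forskolin-stimulated cAMP assay in CB1R-CHO cells. Methanandamide at 300 nM was the agonist challenge, and IC₅₀ was determined across test-compound concentrations. Percent inhibition was also recorded at a single 2 µM test concentration.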
# Cannabinoid receptor 1 [17] = target: T2, Cannabinoid receptor 1; assay: Agonist activity at rat recombinant CB1R expressed in CHO cells assessed as inhibition of forskolin-stimulated cAMP level; type: functional, cell-based; outline: as §2
# Cytochrome P450 3A4 = Cytochrome P450 3A4 (Homo sapiens, UniProt P08684); assay: Inhibition of CYP3A4; type: ADME
# Cytochrome P450 2C9 = Cytochrome P450 2C9 (Homo sapiens, UniProt P11712); assay: Inhibition of CYP2C9; type: ADME
# Cytochrome P450 2C8 = target: T3, Cytochrome P450 2C8 (Homo sapiens, UniProt P10632); assay: Inhibition of CYP2C8; type: ADME
# T3 sequence (P10632 whole entry): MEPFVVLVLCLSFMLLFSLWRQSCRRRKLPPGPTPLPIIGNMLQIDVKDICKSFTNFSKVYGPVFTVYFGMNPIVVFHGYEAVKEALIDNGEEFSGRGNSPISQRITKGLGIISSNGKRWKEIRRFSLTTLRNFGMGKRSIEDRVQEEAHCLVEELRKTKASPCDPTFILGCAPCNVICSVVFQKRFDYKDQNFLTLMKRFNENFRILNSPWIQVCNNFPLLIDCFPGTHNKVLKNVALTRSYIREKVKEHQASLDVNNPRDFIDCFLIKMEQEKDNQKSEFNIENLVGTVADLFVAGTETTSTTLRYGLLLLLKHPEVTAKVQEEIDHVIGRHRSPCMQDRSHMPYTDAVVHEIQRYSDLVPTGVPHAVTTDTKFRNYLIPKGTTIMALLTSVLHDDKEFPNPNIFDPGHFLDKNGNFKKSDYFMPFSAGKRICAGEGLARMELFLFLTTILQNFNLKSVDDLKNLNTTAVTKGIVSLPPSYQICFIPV
# Rattus norvegicus [18] = organism: Rattus norvegicus; assay: Reduction of overnight food intake in diet induced obese Sprague-Dawley rat assessed as minimal effective dose; type: functional; conditions: feed or water, read-out: MED; outline: as §3
# [19] = Plasma clearance in dog; type: ADME, organism-based, Canis lupus familiaris
# [20] = Volume of distribution at steady state in dog; type: ADME, organism-based, Canis lupus familiaris; conditions: in vivo, read-out: Vdss
# [21] = Half life in dog; type: ADME, organism-based, Canis lupus familiaris; conditions: in vivo
# [22] = Cmax in dog; type: ADME, organism-based, Canis lupus familiaris; conditions: in vivo
# [23] = Bioavailability in dog; type: ADME, organism-based, Canis lupus familiaris; conditions: in vivo
# [24] = Plasma clearance in rhesus monkey; type: ADME, organism-based, Macaca mulatta
# [25] = Volume of distribution at steady state in rhesus monkey; type: ADME, organism-based, Macaca mulatta; conditions: in vivo, read-out: Vdss
# [26] = Half life in rhesus monkey; type: ADME, organism-based, Macaca mulatta; conditions: in vivo
# [27] = Cmax in rhesus monkey; type: ADME, organism-based, Macaca mulatta; conditions: in vivo
# [28] = Oral bioavailability in rhesus monkey; type: ADME, organism-based, Macaca mulatta; conditions: in vivo
# [29] = Cmax in Sprague-Dawley rat at 1 mg/kg, iv and 2 mg/kg, po; type: ADME, organism-based; conditions: in vivo; outline: as §4
# Chain of Voltage-gated inwardly rectifying potassium channel KCNH2 (Q12809 whole entry): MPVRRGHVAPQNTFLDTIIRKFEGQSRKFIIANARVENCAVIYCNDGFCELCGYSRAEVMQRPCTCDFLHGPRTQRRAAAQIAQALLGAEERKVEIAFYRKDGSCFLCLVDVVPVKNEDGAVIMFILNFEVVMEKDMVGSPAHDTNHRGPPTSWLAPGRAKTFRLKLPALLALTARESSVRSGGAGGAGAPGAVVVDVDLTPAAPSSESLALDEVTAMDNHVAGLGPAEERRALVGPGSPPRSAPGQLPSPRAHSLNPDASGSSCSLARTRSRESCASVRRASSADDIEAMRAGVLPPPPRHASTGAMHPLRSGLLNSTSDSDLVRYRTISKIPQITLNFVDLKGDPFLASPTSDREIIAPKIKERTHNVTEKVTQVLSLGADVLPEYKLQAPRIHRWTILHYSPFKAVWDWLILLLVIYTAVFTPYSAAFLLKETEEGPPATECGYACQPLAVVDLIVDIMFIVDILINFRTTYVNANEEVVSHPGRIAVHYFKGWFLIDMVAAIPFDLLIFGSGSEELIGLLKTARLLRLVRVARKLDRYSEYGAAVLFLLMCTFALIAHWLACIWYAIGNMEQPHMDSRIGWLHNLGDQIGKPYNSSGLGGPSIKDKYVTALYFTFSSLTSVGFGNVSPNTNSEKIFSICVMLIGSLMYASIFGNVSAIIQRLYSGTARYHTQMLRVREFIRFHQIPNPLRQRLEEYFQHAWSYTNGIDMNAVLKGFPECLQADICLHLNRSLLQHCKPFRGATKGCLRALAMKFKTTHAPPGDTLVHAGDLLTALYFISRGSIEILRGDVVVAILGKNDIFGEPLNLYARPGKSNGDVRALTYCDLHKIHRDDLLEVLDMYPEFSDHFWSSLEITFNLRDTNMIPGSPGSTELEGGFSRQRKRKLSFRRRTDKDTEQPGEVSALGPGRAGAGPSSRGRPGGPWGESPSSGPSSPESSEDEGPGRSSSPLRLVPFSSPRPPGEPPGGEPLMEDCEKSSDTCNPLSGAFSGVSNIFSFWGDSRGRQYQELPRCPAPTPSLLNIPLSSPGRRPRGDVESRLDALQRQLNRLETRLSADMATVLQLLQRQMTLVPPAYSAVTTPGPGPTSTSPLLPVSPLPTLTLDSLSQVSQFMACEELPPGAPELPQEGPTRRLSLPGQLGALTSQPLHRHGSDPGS
# Chain of Cannabinoid receptor 2 (P34972 whole entry): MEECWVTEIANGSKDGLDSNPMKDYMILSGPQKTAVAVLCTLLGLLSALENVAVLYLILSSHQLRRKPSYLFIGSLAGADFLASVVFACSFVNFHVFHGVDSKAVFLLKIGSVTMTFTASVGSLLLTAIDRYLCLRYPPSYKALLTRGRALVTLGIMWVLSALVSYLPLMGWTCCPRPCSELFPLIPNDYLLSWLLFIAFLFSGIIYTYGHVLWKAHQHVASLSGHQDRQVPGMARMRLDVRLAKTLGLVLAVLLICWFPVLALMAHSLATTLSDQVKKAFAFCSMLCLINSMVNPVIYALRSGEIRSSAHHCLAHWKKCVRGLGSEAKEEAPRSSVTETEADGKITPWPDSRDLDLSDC
# T2 sequence (P20272 whole entry): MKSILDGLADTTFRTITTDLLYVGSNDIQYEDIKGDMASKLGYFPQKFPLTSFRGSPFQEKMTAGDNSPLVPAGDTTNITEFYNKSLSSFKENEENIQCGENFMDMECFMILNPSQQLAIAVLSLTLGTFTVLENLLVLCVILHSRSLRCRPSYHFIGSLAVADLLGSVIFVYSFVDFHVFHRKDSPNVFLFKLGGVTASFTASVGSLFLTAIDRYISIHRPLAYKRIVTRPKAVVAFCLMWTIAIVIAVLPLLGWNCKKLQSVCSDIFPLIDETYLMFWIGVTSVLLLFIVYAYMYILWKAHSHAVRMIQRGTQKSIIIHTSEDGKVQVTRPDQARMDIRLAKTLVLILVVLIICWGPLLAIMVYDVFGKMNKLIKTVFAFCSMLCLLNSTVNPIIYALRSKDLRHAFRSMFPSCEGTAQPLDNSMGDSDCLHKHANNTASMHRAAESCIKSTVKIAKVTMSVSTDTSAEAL
# T1 sequence (P21554 whole entry): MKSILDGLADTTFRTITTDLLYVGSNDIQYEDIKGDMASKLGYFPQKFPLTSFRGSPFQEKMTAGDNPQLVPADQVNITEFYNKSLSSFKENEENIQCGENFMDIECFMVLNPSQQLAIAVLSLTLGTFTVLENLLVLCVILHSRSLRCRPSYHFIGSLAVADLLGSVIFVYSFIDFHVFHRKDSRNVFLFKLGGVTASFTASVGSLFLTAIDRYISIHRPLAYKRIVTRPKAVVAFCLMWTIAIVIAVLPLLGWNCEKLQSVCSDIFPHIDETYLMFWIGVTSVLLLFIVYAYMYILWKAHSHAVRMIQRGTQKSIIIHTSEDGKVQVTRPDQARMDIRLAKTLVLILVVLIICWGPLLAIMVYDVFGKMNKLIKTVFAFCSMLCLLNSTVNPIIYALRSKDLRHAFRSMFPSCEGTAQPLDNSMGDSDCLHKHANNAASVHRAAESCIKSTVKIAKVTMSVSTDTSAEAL
# Chain of Cytochrome P450 3A4 (P08684 whole entry): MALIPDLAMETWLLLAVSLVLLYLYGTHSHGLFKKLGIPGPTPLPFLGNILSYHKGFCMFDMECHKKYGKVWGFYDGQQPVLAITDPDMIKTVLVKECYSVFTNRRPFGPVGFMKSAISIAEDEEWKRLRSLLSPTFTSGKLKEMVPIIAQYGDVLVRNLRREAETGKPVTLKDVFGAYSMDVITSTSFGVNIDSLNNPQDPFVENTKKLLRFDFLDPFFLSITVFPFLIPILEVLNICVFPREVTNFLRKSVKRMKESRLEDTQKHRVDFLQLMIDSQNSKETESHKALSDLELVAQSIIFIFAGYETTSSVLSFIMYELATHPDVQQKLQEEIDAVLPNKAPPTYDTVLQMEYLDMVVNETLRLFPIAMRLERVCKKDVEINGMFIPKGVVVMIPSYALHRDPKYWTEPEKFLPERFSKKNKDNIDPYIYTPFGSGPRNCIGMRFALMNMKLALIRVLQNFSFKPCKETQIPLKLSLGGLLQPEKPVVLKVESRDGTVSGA
# Chain of Cytochrome P450 2C9 (P11712 whole entry): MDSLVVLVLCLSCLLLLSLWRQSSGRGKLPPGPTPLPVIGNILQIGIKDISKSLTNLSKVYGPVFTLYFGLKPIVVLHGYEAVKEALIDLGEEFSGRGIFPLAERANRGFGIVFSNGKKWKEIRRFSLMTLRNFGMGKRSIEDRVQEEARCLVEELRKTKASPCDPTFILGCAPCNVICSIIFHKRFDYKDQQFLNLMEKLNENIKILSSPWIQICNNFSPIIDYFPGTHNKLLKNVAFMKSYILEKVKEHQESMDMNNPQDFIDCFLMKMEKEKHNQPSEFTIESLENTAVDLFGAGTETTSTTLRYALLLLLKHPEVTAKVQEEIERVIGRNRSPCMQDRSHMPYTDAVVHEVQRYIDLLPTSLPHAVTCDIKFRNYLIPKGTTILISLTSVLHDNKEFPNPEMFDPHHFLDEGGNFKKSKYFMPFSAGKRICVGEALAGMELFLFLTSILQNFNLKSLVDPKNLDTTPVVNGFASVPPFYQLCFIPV
structure (smiles),measurement,setting,value
O=C(Cc1ccc(C(F)(F)F)cc1)N1CCN(S(=O)(=O)c2cc(C(F)(F)F)cc(C(F)(F)F)c2)CC1,IC50,Cannabinoid receptor 1 [1],5 nM
same,EC50,Cannabinoid receptor 1 [2],1 nM
same,IC50,Cannabinoid receptor 2,> 10000 nM
O=C(Cc1ccc(C(F)(F)F)cc1)N1CCN(S(=O)(=O)c2cc(Br)cc(C(F)(F)F)c2)CC1,IC50,Cannabinoid receptor 1 [1],6 nM
same,EC50,Cannabinoid receptor 1 [2],1 nM
same,IC50,Cannabinoid receptor 2,> 10000 nM
COC(=O)c1cc(C(F)(F)F)cc(S(=O)(=O)N2CCN(C(=O)Cc3ccc(C(F)(F)F)cc3)CC2)c1,IC50,Cannabinoid receptor 1 [1],5 nM
same,EC50,Cannabinoid receptor 1 [2],1 nM
same,IC50,Cannabinoid receptor 2,> 10000 nM
O=C([C@@H]1C[C@H]1c1ccc(C(F)(F)F)cc1)N1CCN(S(=O)(=O)c2cc(-c3ccn[nH]3)cc(C(F)(F)F)c2)CC1,IC50,Cannabinoid receptor 1 [1],0.3 nM
same,IC50,Cannabinoid receptor 2,> 10000 nM
same,Activity,Rattus norvegicus [3],-10 g
same,IC50,[4],500 nM
O=C([C@@H]1C[C@H]1c1ccc(C(F)(F)F)cc1)N1CCN(S(=O)(=O)c2cc(C3CC3)cc(C(F)(F)F)c2)CC1,IC50,Cannabinoid receptor 1 [1],0.3 nM
same,EC50,Cannabinoid receptor 1 [2],5.8 nM
same,IC50,Cannabinoid receptor 2,> 10000 nM
same,clearance,[5],3.7 mL/min/kg
same,Vd,[6],5.4 L/kg
same,bioavailability,[7],74%
same,Kp at 4 h,[8],0.3
same,Activity,Rattus norvegicus [9],-59%
same,Activity,Rattus norvegicus [3],-14 g
same,IC50,Cannabinoid receptor 1 [10],2.2 nM
same,IC50,Cannabinoid receptor 1 [11],0.1 nM
same,IC50,Cannabinoid receptor 1 [12],0.2 nM
same,EC50,Cannabinoid receptor 1 [13],5.8 nM
same,half-life,[14],22 h
same,Kp,[15],0.8
same,IC50,Cannabinoid receptor 1 [16],9.2 nM
same,EC50,Cannabinoid receptor 1 [17],3.4 nM
O=C([C@@H]1C[C@H]1c1ccc(C(F)(F)F)cc1)N1CCN(S(=O)(=O)c2cc(CCO)cc(C(F)(F)F)c2)CC1,IC50,Cannabinoid receptor 1 [1],4 nM
same,IC50,Cannabinoid receptor 2,> 10000 nM
same,IC50,[4],900 nM
O=C(Cc1ccc(C(F)(F)F)cc1)N1CCN(S(=O)(=O)c2cc(C3CC3)cc(C(F)(F)F)c2)CC1,IC50,Cannabinoid receptor 1 [1],1.2 nM
same,EC50,Cannabinoid receptor 1 [2],1 nM
same,IC50,Cannabinoid receptor 2,> 10000 nM
same,Activity,Rattus norvegicus [9],-40%
same,Activity,Rattus norvegicus [3],-2 g
same,IC50,Cannabinoid receptor 1 [10],27 nM
same,IC50,Cannabinoid receptor 1 [11],0.5 nM
same,IC50,Cannabinoid receptor 1 [12],11 nM
same,Kp,[15],1.1
same,IC50,Cannabinoid receptor 1 [16],1.9 nM
same,EC50,Cannabinoid receptor 1 [17],0.6 nM
O=C(c1ccc(C(F)(F)F)cc1)N1CCN(S(=O)(=O)c2cc(C3CC3)cc(C(F)(F)F)c2)CC1,IC50,Cannabinoid receptor 1 [1],58 nM
same,clearance,[5],1.9 mL/min/kg
same,Vd,[6],2.7 L/kg
same,bioavailability,[7],47%
same,Activity,Rattus norvegicus [9],-14%
same,Activity,Rattus norvegicus [3],8 g
same,IC50,Cannabinoid receptor 1 [10],175 nM
same,IC50,Cannabinoid receptor 1 [11],47 nM
same,IC50,Cannabinoid receptor 1 [12],227 nM
same,EC50,Cannabinoid receptor 1 [13],1.3 nM
same,half-life,[14],19 h
same,Kp,[15],0.8
same,IC50,Cannabinoid receptor 1 [16],77 nM
same,EC50,Cannabinoid receptor 1 [17],4.4 nM
O=C(C1CCCCC1)N1CCN(S(=O)(=O)c2cccc3ccccc23)CC1,IC50,Cannabinoid receptor 1 [1],95 nM
same,EC50,Cannabinoid receptor 1 [2],0.6 nM
same,IC50,Cannabinoid receptor 2,> 10000 nM
O=C([C@@H]1C[C@H]1c1ccc(C(F)(F)F)cc1)N1CCN(S(=O)(=O)c2cc(-c3nnc[nH]3)cc(C(F)(F)F)c2)CC1,IC50,Cannabinoid receptor 1 [1],0.2 nM
same,IC50,Cannabinoid receptor 2,> 10000 nM
same,clearance,[5],23.7 mL/min/kg
same,Vd,[6],3.8 L/kg
same,bioavailability,[7],31%
same,Kp at 4 h,[8],0.2
same,Activity,Rattus norvegicus [3],-14 g
same,IC50,Cytochrome P450 3A4,4700 nM
same,IC50,Cytochrome P450 2C9,6000 nM
same,IC50,Cytochrome P450 2C8,15000 nM
same,half-life,[14],3.8 h
same,minimal effective dose,Rattus norvegicus [18],0.3 mg/kg
same,clearance,[19],1.4 mL/min/kg
same,Vd,[20],1.1 L/kg
same,half-life,[21],8.6 h
same,Cmax,[22],210 nM
same,bioavailability,[23],26%
same,clearance,[24],14.6 mL/min/kg
same,Vd,[25],2.5 L/kg
same,half-life,[26],2 h
same,Cmax,[27],3 nM
same,bioavailability,[28],< 2%
same,Cmax,[29],190 nM
O=C([C@@H]1C[C@H]1c1ccc(C(F)(F)F)cc1)N1CCN(S(=O)(=O)c2cc(C(O)C(F)(F)F)cc(C(F)(F)F)c2)CC1 (mixture of isomers),IC50,Cannabinoid receptor 1 [1],1.5 nM
same,IC50,Cannabinoid receptor 2,> 10000 nM
same,Activity,Rattus norvegicus [3],-8 g
same,IC50,[4],60 nM
